Screens from PubChem.
Hits are enriched below; roughly 2.7% of the tested compounds scored in any of these assays.
FLuc stim CS: firefly luciferase counter-screen for stimulation assays | activation factor at 10 µM | 200,000 tested, under 10 active | P08659 | AID 1027 | ATPlite luciferase biochemical, luminescence, 10 min; 0 = ATP-free wells, 1 = DMSO control;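 active means luciferase activation factor, scaled between plate controls, of at least 2 with compound at 10 µM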
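Assay system: Luciferase/luciferin detection reagent, cell-free biochemical luciferase assay / Read-out: luciferase activation / Benchmarks: No-ATP low control, compound-free enzyme-plus-ATP high control / Medium: PBS buffer for ATP / Detection: luminescence measurement of luciferase light output / Schedule: 10 min at ambient temperature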
ABCB1 block: blocks JC-1 efflux by human ABCB1 transporter | P08183 | CCRF-Adr cells, flow cytometry | inhibition, % at 6.6 µM | 190,000 compounds, 0.067% hits; in the data active means inhibition above about 40%;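 further: higher value means more JC-1 retained so stronger ABCB1 efflux block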
DTT redox prof: compounds producing H2O2 with reducing agent – biochemical, NIH compound library profiling, artefact control for MLSCN library redox annotation, primary screen; DTT-dependent redox cycling H2O2, phenol red/HRP absorbance; 100% = 100 µM peroxide control, 0% = buffer; activation, % at 10 µM; 200,000 compounds, 0.03% hits;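 active means activation of at least 50% relative to the plate's high and low controls in the primary single-dose screen; inactive means activation below 50%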;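 further: compound incubated with DTT at 0.8 mM final as the reducing agent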
FLuc inh counter: counter-screen for luciferase assay inhibitors: firefly luciferase inhibition; ATPLite firefly luciferase biochemical luminescence, 10 min; inhibition, % at 10 µM; 200,000 compounds, 1.5% hits; AID 1006;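 active means inhibition above about 50% when tested at 10 µM, limit read from the data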
ABCG2 block: inhibitors of human ABCG2 transporter, ABCB1 counter-screen. Q9UNQ0. IgMXP3 cells, JC-1 efflux, flow cytometry. inhibition, % at 6.6 µM. 190,000 compounds, 0.1% hits. AID 1325;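 active means inhibition above 80%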
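Measure – % inhibition of efflux relative to nicardipine and DMSO · Test system – ABCG2 IgMXP3 and barcoded ABCB1 CCRF-Adr cell mix · Control set – nicardipine as high control, DMSO as low control · Compound – one concentration, 6.6 µM final · Signal – flow cytometry of retained JC-1 fluorescence · Timing – 10 min exposure at 25 °C with rotation, no wash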
Measles CPE: protection of cells from measles virus; Measles virus-infected cells, CPE protection, absorbance; protection (pct of control), % at 4 µM; 140,000 compounds, 1.5% hits; in the data active means protection mostly above about 24%, no sharp cut-off; inactive means mostly below about 26%
Each line names hits and unclear results; the compound was inactive in the other large screens.

c1ccc2[nH]c(NCc3ccc4c(c3)OCO4)nc2c1	FLuc inh counter 81.7 (no result: Measles CPE)
COc1cccc(/C=C2\N=C3CCCCCN3C2=O)c1	Measles CPE 36
Cc1nc(Nc2nc3ccccc3o2)nc(C)c1C	FLuc inh counter 51.3 (no result: Measles CPE)
c1ccc(-c2noc(-c3ccc4ccccc4c3)n2)cc1	FLuc inh counter 68
COc1ccc(C(=O)COC(=O)c2ccco2)cc1	FLuc inh counter 72
O=Cc1c(OCc2ccccc2)ccc2ccccc12	none (no result: Measles CPE)
COc1ccc(-c2cc(=Nc3ccc(C(=O)O)cc3)c3cc(C)ccc3o2)cc1	FLuc inh counter 58 (no result: Measles CPE)
NC(=O)c1ccccc1N/C=C/C(=O)c1cccs1	FLuc inh counter 85
COC(=O)[C@H](CC(C)C)NC(=O)Nc1cccc(Br)c1	none
C=CCNc1nc(-c2cc3ccccc3o2)cs1	FLuc inh counter 76
CCOC(=O)Cc1cc(=O)[nH]c(/N=C(\N)Nc2ccc(C)cc2C)n1	none
O=C1COc2ccc(C(=O)c3ccccc3C(=O)NCc3ccccc3)cc2N1	Measles CPE 22 (no result: ABCB1 block, ABCG2 block)
COCCNCC1C(Oc2ccc(Cl)cc2)C(=O)N1c1ccccc1C (configuration not stated)	none (no result: Measles CPE)
O=C(CSc1ccccc1C(=O)O)NCc1ccco1	none
Cc1nccn1-c1ccc(C=O)cc1	none (no result: Measles CPE)
Fc1cccc(/C=N/Nc2ccc3ccccc3n2)c1	FLuc inh counter 70.8 (no result: Measles CPE)
O=C(NCc1cccnc1)C(=O)Nc1ccc([N+](=O)[O-])cc1	none (no result: Measles CPE)
CCNc1nc(NCC)n2c(SC(C(=O)Nc3cc(C)ccc3C)c3ccccc3)nnc2n1 (configuration not stated)	Measles CPE 80.2
O=C(CSc1nnc2ccccn12)N1CCc2ccccc21	none (no result: Measles CPE)
COc1ccc(-n2ncc3c(Nc4cccc(C)c4)ncnc32)cc1	Measles CPE 38
CN(C)c1ccc(C(=O)C(O)c2ccccc2)cc1 (configuration not stated)	none
CCCSc1ccc2nc(-c3ccccc3)cn2c1	FLuc inh counter 95
COc1cccc(C=Nc2cc(C)cc(C)c2)c1O	none
COc1ccccc1C(=O)Nc1nc(-c2cccs2)c(NC(C)=O)s1	FLuc inh counter 50
Cc1csc(NC(=O)c2ccc(N3CCCC3=O)cc2)n1	FLuc inh counter 89 (no result: Measles CPE)
OCCC1CN(C2CCSCC2)CCN1C1CCCC1 (configuration not stated)	none (no result: Measles CPE)
Cc1nnc(-n2ncc(C#N)c2N)c2nn(-c3ccccc3F)c(C)c12	none (no result: FLuc stim CS, ABCB1 block, FLuc inh counter, ABCG2 block, Measles CPE)
Clc1ccc(N2CCN(c3nc4nonc4nc3N3CCSCC3)CC2)nc1	none (no result: Measles CPE)
CCOC(=O)c1ccc(NC(=S)N(CCCN2CCCCCC2)Cc2ccco2)cc1	Measles CPE 49
O=C(CSc1nc(-c2ccccc2)cs1)N1CCN(C(=O)c2ccco2)CC1	none
c1ccc2c(c1)CCN(c1nc3cc4c(cc3s1)OCCO4)C2	FLuc inh counter 89
CC(C)=CC(=O)OCC(=O)Nc1ccccc1Cl	Measles CPE 81.5
CCOc1ccc(-c2ccc(SCC)nn2)cc1	FLuc inh counter 85.6 (no result: Measles CPE)
O=C1CC(c2ccc3c(c2)OCO3)Sc2nc3ccccc3n21 (configuration not stated)	FLuc inh counter 69
CCC(C)Cn1c(S(=O)(=O)O)nc2ccccc21 (configuration not stated)	Measles CPE 49.5
CN(CC(=O)Nc1ccc(Cl)cc1)CC(=O)Nc1ccc(F)c(F)c1F	none
Cc1cc2nc(-c3cccnc3SCC(=O)NC(C)C)[nH]c2cc1C	FLuc inh counter 70.1 (no result: Measles CPE)
COc1ccc(NC(=O)COC(=O)c2cc(SC)ccc2Cl)c(OC)c1	none
Cc1cc(C)n(C(=O)C(C)N2C(=O)c3ccccc3C2=O)n1 (configuration not stated)	Measles CPE 38.6
CC(C)CC(=O)Nc1ccc2nn(-c3ccccc3)nc2c1	none (no result: ABCB1 block)
Cc1csc(NC(=O)c2ccc(OCC3CCCO3)cc2)n1 (configuration not stated)	FLuc inh counter 74 (no result: Measles CPE)
COc1ccc(OCC(=O)N/N=C/C=C/c2ccccc2)cc1	FLuc inh counter 81
